Reference: publication PMC8320611 (Current Research in Toxicology, 2020)

Assays:
[1] = tested on: HepG2 cells; assay: Resazurin reduction assay; type: cell-based, human; conditions: HepG2, 1 h or 24 h incubation, 0–100 μM, vs negative control 1% DMSO
Outline: (§1)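 Cells were seeded at 180,000 per well (HepG2 in RPMI 1640, HT29 in DMEM; 5% FCS, 37 °C, 5% CO2). After 24 h they were exposed to 0.1, 1, 10 or 100 μM test compound for 1 h or 24 h, using DMSO stocks diluted 1:100, in triplicate. Controls were 0.1% SDS and 1% DMSO. Cells were washed and given resazurin for 1 h; fluorescence was read at 544/590 nm. Blank-subtracted values are % of DMSO control, mean ± SD of three experiments.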

[2] = tested on: HT29 cells; assay: Resazurin reduction assay; type: cell-based, human; conditions: HT29, 1 h or 24 h incubation, 0–100 μM, vs negative control 1% DMSO
Outline: as §1

[3] = tested on: HepG2 cells; assay: Comet assay; type: cell-based, human; conditions: for Total DNA strand breaks with FPG treatment (%-TI): HepG2, 24 h, 10 or 100 μM, FPG treated, two independent experiments; for Background DNA-strand breaks (tail intensity): HepG2, 24 h incubation, 10–100 μM, without FPG
Outline: (§2)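 Cells at 80–90% confluence, viability >80% by trypan blue (HepG2 in RPMI 1640, HT29 in DMEM; 5% FCS) were exposed 24 h to 10 or 100 μM test compound from DMSO stock diluted 1:1000. Controls were 0.1% DMSO and 10 J/m2 UVC. Slides were lysed overnight at 4 °C, then treated with FPG or buffer. Unwinding was pH 13.5, 20 min; electrophoresis 20 min, 25 V. Mean tail intensity was scored on 2 × 50 cells/slide. Without FPG: three independent experiments; with FPG: two, in duplicate.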

[4] = tested on: HT29 cells; assay: Comet assay; type: cell-based, human; conditions: for Total DNA strand breaks with FPG treatment (%-TI): HT29, 24 h, 10 or 100 μM, FPG treated, two independent experiments; for Background DNA-strand breaks (tail intensity): HT29, 24 h incubation, 10–100 μM, without FPG
Outline: as §2

[5] = in vitro studies; ref Prasad, 2000; cited from earlier work
[6] = tested on: human ovary carcinoma cell line ES-2; conditions: ES-2, 48 h incubation, at 1 mM; ref Liu et al., 2017; cited from earlier work
[7] = tested on: HT29 clone 19A human colon tumor cells; conditions: ref Pool-Zobel et al., 2000, cited from earlier work; for DNA strand breaks (comet assay): 15 min incubation, 100 μM END and ENL
[8] = ref Hu et al., 2007; cited from earlier work
[9] = tested on: extracellular vascular endothelial growth factor (VEGF); conditions: in vivo, mice with established human breast cancer; ref Dabrosin et al., 2002; cited from earlier work
[10] = tested on: microbiota from human faeces; conditions: incubation with microbiota from human faeces for 24 h; ref Heinonen et al., 2001; cited from earlier work
[11] = stated in the introduction, no reference given; cited from earlier work
[12] = tested on: human myelocytic HL-60 leukemia cancer cells; conditions: HL-60, incubation with 0.5–40 μM; ref Park et al., 2008; cited from earlier work

For `OC[C@H](Cc1cccc(O)c1)[C@H](CO)Cc1cccc(O)c1` [END, (2R,3R)-2,3-bis[(3-hydroxyphenyl)methyl]butane-1,4-diol], the Relative vitality [1] was “no significant reductions”, the Relative vitality [2] was “no significant reductions” and the “Total DNA strand breaks with FPG treatment (%-TI)” value (“Total DNA strand breaks … (%-TI)” for short) [3] was “No modulation”. For the same compound, the “Background DNA-strand breaks (tail intensity)” value (“Background DNA-strand breaks” for short) [3] was “No significant modulation”, the “Total DNA strand breaks … (%-TI)” value [4] was “No modulation” and the “Background DNA-strand breaks” value [4] was “No significant modulation”. For the same compound, the “Levels of reactive oxygen species (antioxidant effect)” value (“Levels of reactive oxygen species” for short) [5] was “reduce the levels of reactive oxygen species”, the Vitality [6] was “significant decrease in vitality” and the “DNA strand breaks (comet assay)” value [7] was “no differences to the negative control”. The “Oxidised pyrimidine DNA bases” value [7] was “reduced” and the “Protection against DNA damage and lipid peroxidation” value (“Protection” below) [8] was “protect against DNA damage and lipid peroxidation”.
For `O=C1OC[C@H](Cc2cccc(O)c2)[C@H]1Cc1cccc(O)c1` [ENL, (3R,4R)-3,4-bis[(3-hydroxyphenyl)methyl]oxolan-2-one], the Relative vitality [1] was “no significant reductions”, the Relative vitality [2] was “no significant reductions” and the “Total DNA strand breaks … (%-TI)” value [3] was “no significant modulation”. The “Background DNA-strand breaks” value [3] was “No significant modulation”, the “Total DNA strand breaks … (%-TI)” value [4] was “no significant modulation” and the “Background DNA-strand breaks” value [4] was “No significant modulation”. The “Extracellular VEGF” value [9] was “suppressed”, the “Levels of reactive oxygen species” value [5] was “reduce the levels of reactive oxygen species” and the Vitality [6] was “significant decrease in vitality”. The “DNA strand breaks (comet assay)” value [7] was “no differences to the negative control”, the “Oxidised pyrimidine DNA bases” value [7] was “reduced” and the “Oxidized purine DNA bases” value [7] was “had such an impact”. The “Protection” value [8] was “protect against DNA damage and lipid peroxidation”.
For `COc1cc([C@H]2OC[C@H]3[C@@H]2CO[C@@H]3c2ccc(O[C@@H]3O[C@H](CO)[C@@H](O)[C@H](O)[C@H]3O)c(OC)c2)ccc1O[C@@H]1O[C@H](CO)[C@@H](O)[C@H](O)[C@H]1O` [Pin-DG, pinoresinol diglycoside], the “Conversion into END and ENL” value [10] is given as 55%.
In the case of `COc1cc(C[C@@H](CO)[C@H](CO)Cc2ccc(O)c(OC)c2)ccc1O` [Seco, secoisolariciresinol], the “Conversion into END and ENL” value [10] is given as 72%, the “Levels of reactive oxygen species” value [5] is given as “reduce the levels of reactive oxygen species” and the “Protection” value [8] is given as “protect against DNA damage and lipid peroxidation”.
In the case of `COc1cc(C[C@@H](CO[C@@H]2O[C@H](CO)[C@@H](O)[C@H](O)[C@H]2O)[C@H](CO[C@@H]2O[C@H](CO)[C@@H](O)[C@H](O)[C@H]2O)Cc2ccc(O)c(OC)c2)ccc1O` [Seco-DG, seco-diglycoside], the Solubility in water [11] is listed as “highly soluble”.
For `COc1cc([C@H]2OC[C@H]3[C@@H]2CO[C@@H]3c2cc(OC)c(O)c(OC)c2)cc(OC)c1O` [Syr, 4,4′-(1S,3aR,4S,6aR)-Tetrahydro-1H,3H-furo[3,4-c]furan-1,4-diylbis(2,6-dimethoxy-phenol)], the Relative vitality [1] is listed as “no significant reductions”, the Relative vitality [2] is listed as “no significant reductions” and the “Cell vitality (MTT assay)” value [12] is listed as “significant concentration-dependent decrease”.
For `O=c1c(-c2ccc(O)cc2)coc2cc(O)cc(O)c12` [genistein, reference compound], the “DNA strand breaks (comet assay)” value [7] is listed as “induced highly significant”.
